Among the data in ChEMBL document CHEMBL3734668, “Evaluation of small molecule SecA inhibitors against methicillin-resistant Staphylococcus aureus” (Bioorg Med Chem, 2015) are IC50, MIC and Activity values, retold here.

Assay [1] addresses T1, Protein translocase subunit SecA 1 (Staphylococcus aureus (strain NCTC 8325), UniProt O06446).
T1 sequence (O06446 whole entry): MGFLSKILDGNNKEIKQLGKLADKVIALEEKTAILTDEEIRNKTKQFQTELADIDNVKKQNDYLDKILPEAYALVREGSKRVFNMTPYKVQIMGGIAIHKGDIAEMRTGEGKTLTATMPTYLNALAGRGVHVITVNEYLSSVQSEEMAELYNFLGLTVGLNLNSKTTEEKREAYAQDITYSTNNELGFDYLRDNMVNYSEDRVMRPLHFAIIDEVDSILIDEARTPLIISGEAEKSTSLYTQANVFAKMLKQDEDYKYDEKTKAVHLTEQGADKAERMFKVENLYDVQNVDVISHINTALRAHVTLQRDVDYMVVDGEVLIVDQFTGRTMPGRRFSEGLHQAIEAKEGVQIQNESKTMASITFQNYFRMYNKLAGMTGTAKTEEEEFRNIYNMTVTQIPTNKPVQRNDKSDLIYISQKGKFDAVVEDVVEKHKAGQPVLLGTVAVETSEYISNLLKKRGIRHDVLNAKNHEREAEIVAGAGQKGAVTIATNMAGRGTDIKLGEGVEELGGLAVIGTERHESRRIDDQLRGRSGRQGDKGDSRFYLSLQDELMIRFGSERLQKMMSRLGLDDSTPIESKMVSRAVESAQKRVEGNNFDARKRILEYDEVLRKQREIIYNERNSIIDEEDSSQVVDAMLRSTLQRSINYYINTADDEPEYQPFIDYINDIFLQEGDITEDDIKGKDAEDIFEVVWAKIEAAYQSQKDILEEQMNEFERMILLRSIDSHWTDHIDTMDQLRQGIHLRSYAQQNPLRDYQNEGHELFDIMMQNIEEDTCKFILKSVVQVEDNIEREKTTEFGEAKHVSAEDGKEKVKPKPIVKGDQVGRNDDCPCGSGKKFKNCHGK
The assay is described as follows: Inhibition of Staphylococcus aureus ATCC 35556 SecA1 expressed in Escherichia coli BL21-gammaDE3 assessed as reduction in intrinsic ATPase activity incubated for 3 hrs measured by malachite green colorimetric method.

Assay [2] deals with T2, Protein translocase subunit SecA 2 (Staphylococcus aureus (strain NCTC 8325), UniProt Q2FUW6).
T2 sequence (Q2FUW6 whole entry): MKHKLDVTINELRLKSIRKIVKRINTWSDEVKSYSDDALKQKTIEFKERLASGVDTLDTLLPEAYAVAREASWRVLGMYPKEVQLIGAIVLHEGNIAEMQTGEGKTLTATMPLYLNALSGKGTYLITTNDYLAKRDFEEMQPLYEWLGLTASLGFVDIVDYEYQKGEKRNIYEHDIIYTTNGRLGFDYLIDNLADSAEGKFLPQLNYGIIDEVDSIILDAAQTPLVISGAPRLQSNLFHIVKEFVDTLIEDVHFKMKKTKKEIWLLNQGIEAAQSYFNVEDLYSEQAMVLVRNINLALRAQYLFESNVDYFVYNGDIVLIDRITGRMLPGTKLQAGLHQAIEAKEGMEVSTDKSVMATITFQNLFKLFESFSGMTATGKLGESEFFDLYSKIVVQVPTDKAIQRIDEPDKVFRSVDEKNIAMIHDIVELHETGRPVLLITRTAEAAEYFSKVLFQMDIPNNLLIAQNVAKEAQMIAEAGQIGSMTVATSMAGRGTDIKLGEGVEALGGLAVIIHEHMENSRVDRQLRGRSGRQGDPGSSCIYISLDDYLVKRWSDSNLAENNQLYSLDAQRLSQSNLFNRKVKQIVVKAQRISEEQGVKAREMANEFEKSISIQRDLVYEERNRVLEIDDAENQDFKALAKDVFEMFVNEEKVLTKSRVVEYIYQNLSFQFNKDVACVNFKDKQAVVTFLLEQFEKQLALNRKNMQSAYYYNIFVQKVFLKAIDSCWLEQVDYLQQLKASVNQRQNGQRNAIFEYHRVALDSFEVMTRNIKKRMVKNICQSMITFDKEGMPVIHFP
As to the kind of experiment: Inhibition of Staphylococcus aureus ATCC 35556 SecA2 expressed in Escherichia coli BL21-gammaDE3 assessed as reduction in intrinsic ATPase activity incubated for 3 hrs measured by malachite green colorimetric method.

In assay [3] the target is T1, Protein translocase subunit SecA 1. The assay is described as follows: Inhibition of Staphylococcus aureus ATCC 35556 SecA1 liposomal ion channel activity in Xenopus laevis oocytes incubated for 3 hrs measured by recording ion current for 1 min. The class given is cell-based. Summed up: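 Xenopus laevis oocytes injected at animal pole with 50 nl containing 120 ng liposomes, 120 ng SaSecA1, 14 ng proOmpA, 2 mM ATP, 1 mM Mg(OAc)2 plus varying inhibitor. Incubated 3 hr at 23 °C, then ion current recorded continuously 1 min.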

Assay [4] has as its system Staphylococcus aureus. The assay is described as follows: Bacteriostatic activity against Staphylococcus aureus ATCC 6538 after 24 hrs. The class given is functional. As to conditions: ATCC 6538, 24 h.
In assay [5] the test system is Staphylococcus aureus. As to the kind of experiment: Bacteriostatic activity against Staphylococcus aureus N315 after 24 hrs. The class given is functional. As to conditions: N315, 24 h. The procedure, abridged: (§1)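 Broth microdilution MIC per CLSI guidance in LB, 37 °C, shaking 250 rpm, 24 hr; run in triplicate in three separate experiments. MIC taken as lowest inhibitor concentration with no growth. Compounds from DMSO stocks; untreated controls carry equal DMSO.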

For assay [6], the system named is Staphylococcus aureus. The assay is described as follows: Bacteriostatic activity against Staphylococcus aureus Mu3 after 24 hrs. The class given is functional. As to conditions: Mu3, 24 h. The procedure, abridged:
as §1

For assay [7], the system named is Staphylococcus aureus. The assay is described as follows: Bacteriostatic activity against Staphylococcus aureus Mu50 after 24 hrs. In kind it is functional. As to conditions: Mu50, 24 h. Summed up: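 Broth microdilution per CLSI guidelines in LB. Inhibitor added to dilute early-log culture (OD600 ≈ 0.05), 37 °C, 250 rpm, 24 hrs. Run in triplicate in three separate experiments. MIC read as the lowest concentration with no growth.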

Assay [8] relates to Staphylococcus aureus. As to the kind of experiment: Bacteriostatic activity against Staphylococcus aureus Newman after 24 hrs. The class given is functional. Summed up:
as §1

In assay [9] the test system is Staphylococcus aureus. The assay is described as follows: Bacteriostatic activity against wild type Staphylococcus aureus 8325-4. The class given is functional. The procedure, abridged:
as §1

Assay [10] deals with Staphylococcus aureus. As to the kind of experiment: Bacteriostatic activity against NorA deficient Staphylococcus aureus K1758. The class given is functional. The procedure, abridged:
as §1

Assay [11] relates to Staphylococcus aureus. As to the kind of experiment: Bacteriostatic activity against Staphylococcus aureus K2361 overexpressing NorA. In kind it is functional. Summed up:
as §1

Assay [12] relates to Staphylococcus aureus. The assay is described as follows: Bacteriostatic activity against MepA deficient Staphylococcus aureus K2908. The class given is functional. The procedure, abridged: as §1
The test system of assay [13] is Staphylococcus aureus. The assay is described as follows: Bacteriostatic activity against Staphylococcus aureus K2068 overexpressing MepA. In kind it is functional. Summed up: as §1
The target in assay [14] is T3, Protein translocase subunit SecA 1 (Staphylococcus aureus (strain NCTC 8325)) (UniProt O06446).
T3 sequence (whole entry): T1 sequence (O06446 whole entry)
The assay is described as follows: Binding affinity to SecA1 in Staphylococcus aureus ATCC 6538 whole cell lysate incubated for 1 hr by Streptavidin-based pull down assay. Summed up:
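Lysate precleared on streptavidin magnetic beads (4 °C, 1 hr), then rolled ±400 μM biotinylated probe at 4 °C, 1 hr. Beads washed three times, boiled in SDS buffer; SaSecA1 detected by Western blot using cross-reacting EcSecA antibody.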

The nature of assay [15]: Inhibition of Escherichia coli SecA N68 mutant ATPase activity.

One may read the IC50 as the concentration that gives 50% inhibition. The term MIC denotes the smallest concentration in the dilution series that meets the test's criterion for growth inhibition.

SMILES strings stand for the structures. Values after ≈ are worked out from the molar mass of the structure shown. Active and inactive are the calls of the source.

As to `Oc1ccc2c(c1)Oc1cc(O)ccc1C2C1CCCC1`, the IC50 in [1] is 35 µM; in assay [2], 30 µM; in assay [3] it was 2 µM. The MIC in [4] worked out at 11 mg/L (≈ 39 µM); in assay [5], 14 mg/L (≈ 49.6 µM); in assay [6], 14 mg/L (≈ 49.6 µM); in [7], 14 mg/L (≈ 49.6 µM); in [8], 7 mg/L (≈ 24.8 µM).

With `O=C([O-])c1c(Cl)c(Cl)c(Cl)c(Cl)c1-c1c2cc(I)c(=O)c(I)c-2oc2c(I)c([O-])c(I)cc12.[Na+].[Na+]` [ROSE BENGAL SODIUM], the MIC worked out at 13 mg/L in [9]; 22 mg/L in assay [10]; 35 mg/L in assay [11]; 11 mg/L in assay [12]; 15 mg/L in [13]; 21 mg/L in assay [5]. Also, the MIC is 59 mg/L in assay [6] and 51 mg/L in [8]. Further, the IC50 in assay [2] came out at 2 µM.

For `CC1(C)S[C@@H]2[C@H](NC(=O)[C@H](N)c3ccccc3)C(=O)N2[C@H]1C(=O)O` [AMPICILLIN], in assay [7], the MIC turned out to be 1000 mg/L (≈ 2860 µM).

Consider `CN(C)[C@@H]1C(O)=C(C(N)=O)C(=O)[C@@]2(O)C(O)=C3C(=O)c4c(O)cccc4[C@@](C)(O)[C@H]3C[C@@H]12` [TETRACYCLINE], for which, in assay [7], the MIC worked out at 63 mg/L (≈ 142 µM).

For the compound `CCn1cc(C(=O)O)c(=O)c2cc(F)c(N3CCNCC3)cc21` [NORFLOXACIN], the MIC in [7] turned out to be 250 mg/L (≈ 783 µM).

In the case of `CC[C@H]1OC(=O)[C@H](C)[C@@H](O[C@H]2C[C@@](C)(OC)[C@@H](O)[C@H](C)O2)[C@H](C)[C@@H](O[C@@H]2O[C@H](C)C[C@H](N(C)C)[C@H]2O)[C@](C)(O)C[C@@H](C)C(=O)[C@H](C)[C@@H](O)[C@]1(C)O` [ERYTHROMYCIN], the MIC in assay [7] is above 1250 mg/L.

In assay [7], `CO[C@H]1/C=C/O[C@@]2(C)Oc3c(C)c(O)c4c(O)c(c(/C=N/N5CCN(C)CC5)c(O)c4c3C2=O)NC(=O)/C(C)=C\C=C\[C@H](C)[C@H](O)[C@@H](C)[C@@H](O)[C@@H](C)[C@H](OC(C)=O)[C@@H]1C` [RIFAMPIN] showed an MIC above 1000 mg/L.

`NC[C@H]1O[C@H](O[C@H]2[C@H](O)[C@@H](O[C@H]3O[C@H](CO)[C@@H](O)[C@H](N)[C@H]3O)[C@H](N)C[C@@H]2N)[C@H](O)[C@@H](O)[C@@H]1O` [KANAMYCIN] registered an MIC in assay [7] of 1000 mg/L (≈ 2060 µM).

For `CN[C@@H](CC(C)C)C(=O)N[C@H]1C(=O)N[C@@H](CC(N)=O)C(=O)N[C@H]2C(=O)N[C@H]3C(=O)N[C@H](C(=O)N[C@@H](C(=O)O)c4cc(O)cc(O)c4-c4cc3ccc4O)[C@H](O)c3ccc(c(Cl)c3)Oc3cc2cc(c3O[C@H]2O[C@@H](CO)[C@H](O)[C@@H](O)[C@@H]2O[C@@H]2C[C@@](C)(N)[C@@H](O)[C@@H](C)O2)Oc2ccc(cc2Cl)[C@H]1O`, the MIC in assay [7] was determined as 8 mg/L (≈ 5.52 µM).

Take `O=C(CCCC[C@@H]1SC[C@@H]2NC(=O)N[C@@H]21)NCCCCCCC1c2ccc(O)cc2Oc2cc(O)ccc21`: in [14], the outcome was Active. Besides, half-maximal inhibition in assay [15] (IC50) was put at 90 µM.
